Measured values: ChEMBL document CHEMBL1131544, “Synthesis and antioxidant activity of novel amphipathic derivatives of tea polyphenol” (Bioorg Med Chem Lett, 1998)

Columns and labels:
Format in all cases: functional
[1] = Inhibitory activity against lipid peroxidation of egg-phosphatidylcholine (PC) liposome caused by water-soluble radical initiator [2,2'-azobis(2-amidinopropane) dihydrochloride] (AAPH); strongly aggregated and precipitated the lipids, hence not eva luated
Summary of the method: (§1)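 Egg PC liposome peroxidation driven by water-soluble initiator AAPH (0.21 M aqueous stock, 150 µl) with sample in DMSO; 37°C for 20 min, capped tube. TBA reagent (0.375% TBA, 15% TCA, 0.25 N HCl) added, 100°C 15 min, cooled, spun; thiobarbituric acid reactive substances measured at 535 nm to give IC50.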

[2] = Inhibitory activity against lipid peroxidation of egg-phosphatidylcholine (PC) liposome caused by water-soluble radical initiator [2,2'-azobis(2-amidinopropane) dihydrochloride] (AAPH); summary of the method: as §1
[3] = Inhibitory activity against lipid peroxidation of egg-phosphatidylcholine (PC) liposome caused by lipid-soluble radical initiator [2,2'-azobis(2,4- dimethylvaleronitrile] (AMVN)
Summary of the method: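 Egg PC liposomes (0.65 ml) incubated with sample in DMSO plus AMVN (8 mM DMSO stock) and water, 37°C, 20 min, capped tube. Stopped with thiobarbituric acid/trichloroacetic acid/HCl, heated 100°C 15 min, ice-cooled, centrifuged; TBARS in supernatant read at 535 nm. IC50 against lipid peroxidation.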

SMILES	IC50 [1]	IC50 [2] [µM]	IC50 [3] [µM]
CCCCCCCCSCc1c(O)c(CSCCCCCCCC)c2c(c1O)C[C@@H](OC(=O)c1cc(O)c(O)c(O)c1)[C@@H](c1cc(O)c(O)c(O)c1)O2	–	7.9	60
O=C(O[C@@H]1Cc2c(O)c(CSCc3ccccc3)c(O)c(CSCc3ccccc3)c2O[C@@H]1c1cc(O)c(O)c(O)c1)c1cc(O)c(O)c(O)c1	–	9.6	432
O=C(O[C@H]1[C@@H](c2cc(O)c(O)c(O)c2)Oc2cc(O)cc(O)c2[C@@H]1SCCO)c1cc(O)c(O)c(O)c1	–	20.5	> 500
CCCCCCCCCCCCCCCCCCNC(=O)Oc1c(O)cc(C(=O)O[C@@H]2Cc3c(O)cc(O)cc3O[C@@H]2c2cc(O)c(O)c(O)c2)cc1O	–	24.6	22.1
O=C(O[C@@H]1Cc2c(O)cc(O)cc2O[C@@H]1c1cc(O)c(O)c(O)c1)c1cc(O)c(O)c(O)c1 [EPIGALOCATECHIN GALLATE]	–	20.8	> 500
CCCCCCCCOC(=O)c1cc(O)c(O)c(O)c1 [OCTYL_GALLATE]	–	18.6	188

Results, then the compound that gave them:

IC50 [1]	IC50 [2] [µM]	IC50 [3] [µM]	SMILES
No effect	–	–	CCCCCCCCCCCCCCCCCCSCc1c(O)c(CSCCCCCCCCCCCCCCCCCC)c2c(c1O)C[C@@H](OC(=O)c1cc(O)c(O)c(O)c1)[C@@H](c1cc(O)c(O)c(O)c1)O2
–	8.8	60.8	CCCCCCCCSCc1c(O)c(CSCCCCCCCC)c2c(c1O)[C@H](SCCO)[C@@H](OC(=O)c1cc(O)c(O)c(O)c1)[C@@H](c1cc(O)c(O)c(O)c1)O2
No effect	–	–	CCCCCCCCCCCCCCCCSCc1c(O)c(CSCCCCCCCCCCCCCCCC)c2c(c1O)C[C@@H](OC(=O)c1cc(O)c(O)c(O)c1)[C@@H](c1cc(O)c(O)c(O)c1)O2
–	135	19.4	CCCCCCCCSCc1c(O)c(CSCCCCCCCC)c2c(c1O)[C@H](SCCCCCCCC)[C@@H](OC(=O)c1cc(O)c(O)c(O)c1)[C@@H](c1cc(O)c(O)c(O)c1)O2
–	12	> 500	COC(=O)CSCc1c(O)c(CSCC(=O)OC)c2c(c1O)C[C@@H](OC(=O)c1cc(O)c(O)c(O)c1)[C@@H](c1cc(O)c(O)c(O)c1)O2
–	11.6	> 500	C=CCSCc1c(O)c(CSCC=C)c2c(c1O)C[C@@H](OC(=O)c1cc(O)c(O)c(O)c1)[C@@H](c1cc(O)c(O)c(O)c1)O2
–	40.3	5.9	Cc1c(C)c2c(c(C)c1O)CC[C@@](C)(CCC[C@H](C)CCC[C@H](C)CCCC(C)C)O2 [ALPHA-TOCOPHEROL]
